Test results published in ChEMBL document CHEMBL1759885, “Syntheses of 1,2,3-triazolyl salicylamides with inhibitory activity on lipopolysaccharide-induced nitric oxide production” (Bioorg Med Chem Lett, 2011).
pIC50: −log10 of the molar value. Calls of active or inactive are those of the source. No cut-off for these calls is given here.

Key:
RAW264.7 [1] = experiment: Inhibition of LPS-induced nitric oxide production in mouse RAW264.7 cells after 20 hrs by Griess reaction; assay type: functional, cell-based; settings: for pIC50: RAW264.7, 20 h
How it was run: (§1)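 RAW 264.7 cells plated at 5 × 10⁵ cells/mL, grown 24 h, then given LPS (1 µg/mL) plus compound (DMSO vehicle, final ≤0.1%) for 20 h. Supernatant nitrite measured with Griess reagent (1% sulfanilamide in 5% H₃PO₄, 0.1% N-(1-naphthyl)ethylenediamine) at 540 nm against a NaNO₂ standard curve. %inhibition = [1 − sample NO/vehicle-control NO] × 100. IC50 by nonlinear regression.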

RAW264.7 [2] = experiment: Inhibition of LPS-induced nitric oxide production in mouse RAW264.7 cells at 20 uM after 20 hrs by Griess reaction; assay type: functional; settings: RAW264.7, 20 h; how it was run: as §1
RAW264.7 [3] = experiment: Inhibition of LPS-induced iNOS mRNA expression in mouse RAW264.7 cells at 15 uM after 4 hrs by RT-PCR; assay type: functional, cell-based
How it was run: (§2)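 RAW 264.7 cells stimulated with LPS (1 µg/mL) with or without several compound concentrations. Total RNA collected at 4 h and analysed for iNOS mRNA by RT-PCR. Protein collected at 16 h and analysed for iNOS by western blot, with β-actin as reference.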

RAW264.7 [4] = experiment: Inhibition of LPS-induced iNOS protein expression in mouse RAW264.7 cells after 16 hrs by Western blot; assay type: functional, cell-based; how it was run: as §2
RAW264.7 [5] = experiment: Inhibition of LPS-induced iNOS mRNA expression in mouse RAW264.7 cells after 4 hrs by RT-PCR; assay type: functional, cell-based; how it was run: as §2
RAW264.7 [6] = experiment: Cytotoxicity against mouse RAW264.7 cells assessed as cell viability upto 15 uM after 24 hrs by MTT assay; assay type: cell-based; settings: raw264.7, 24 h
How it was run: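 RAW 264.7 macrophages exposed to compound for 24 h, and viability then read by MTT assay.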

RAW264.7 [7] = experiment: Inhibition of LPS-induced iNOS protein expression in mouse RAW264.7 cells at 15 uM after 16 hrs by Western blot; assay type: functional, cell-based; how it was run: as §2

Structure (SMILES)	pIC50 (RAW264.7 [1])	inhibition at 20 µM (RAW264.7 [2]) [%]	other results
CNC(=N)NCCC[C@H](N)C(=O)O [TILARGININE]	4.70		
CCCCCCc1cn(-c2ccc(O)c(C(=O)NCCC)c2)nn1	4.71	57.9	
O=C(c1cc(-n2cc(-c3ccccc3)nn2)ccc1O)N1CCCCC1	< 4.70	11.8	
O=C(c1cc(-n2cc(-c3cc(C(F)(F)F)cc(C(F)(F)F)c3)nn2)ccc1O)N1CCCCC1	4.89	94.1	inhibition (RAW264.7 [3]): Active; inhibition (RAW264.7 [4]): Dose-dependent effect; inhibition (RAW264.7 [5]): Dose-dependent effect; Activity (RAW264.7 [6]): Non-toxic; inhibition (RAW264.7 [7]): Active; Activity (RAW264.7 [1]): Dose-dependent effect
CCCNC(=O)c1ccc(-n2cc(-c3cc(F)cc(F)c3)nn2)cc1O	< 4.70	0	
CCCNC(=O)c1cc(-n2cc(CCC(C)C)nn2)ccc1O	< 4.70	22.6	
O=C(c1ccc(-n2cc(-c3cc(F)cc(F)c3)nn2)cc1O)N1CCCCC1	< 4.70	0	
CCCCCCc1cn(-c2ccc(O)c(C(=O)N3CCCCC3)c2)nn1	< 4.70	4.2	
CCCNC(=O)c1ccc(-n2cc(CCC(C)C)nn2)cc1O	< 4.70	7.3	
CCCCCc1ccc(-c2cn(-c3ccc(C(=O)N4CCCCC4)c(O)c3)nn2)cc1	< 4.70	0	
CCCNC(=O)c1ccc(-n2cc(-c3cccc(Cl)c3)nn2)cc1O	< 4.70	0	
O=C(c1cc(-n2cc(-c3cc(F)cc(F)c3)nn2)ccc1O)N1CCCCC1	< 4.70	9.1	
CCCNC(=O)c1ccc(-n2cc(-c3ccccc3)nn2)cc1O	< 4.70	1.1	
O=C(c1cc(-n2cc(-c3cccc(Cl)c3)nn2)ccc1O)N1CCCCC1	< 4.70	35.4	
CCCNC(=O)c1cc(-n2cc(-c3ccccc3)nn2)ccc1O	< 4.70	28.6	
O=C(c1ccc(-n2cc(-c3cccc(Cl)c3)nn2)cc1O)N1CCCCC1	< 4.70	0	
CCCCCc1ccc(-c2cn(-c3ccc(C(=O)NCCC)c(O)c3)nn2)cc1	< 4.70	0	
CCCNC(=O)c1cc(-n2cc(-c3cc(F)cc(F)c3)nn2)ccc1O	< 4.70	0	
O=C(c1ccc(-n2cc(-c3cc(C(F)(F)F)cc(C(F)(F)F)c3)nn2)cc1O)N1CCCCC1	< 4.70	0	
CC(C)CCc1cn(-c2ccc(C(=O)N3CCCCC3)c(O)c2)nn1	< 4.70	1.9	
CCCCCCc1cn(-c2ccc(C(=O)NCCC)c(O)c2)nn1	< 4.70	11	
CCCCCc1ccc(-c2cn(-c3ccc(O)c(C(=O)NCCC)c3)nn2)cc1	< 4.70	0	
CCCNC(=O)c1cc(-n2cc(-c3cccc(Cl)c3)nn2)ccc1O	< 4.70	33.8	
CCCCCCc1cn(-c2ccc(C(=O)N3CCCCC3)c(O)c2)nn1	< 4.70	8.3	
O=C(c1ccc(-n2cc(-c3ccccc3)nn2)cc1O)N1CCCCC1	< 4.70	0	
CCCNC(=O)c1cc(-n2cc(-c3cc(C(F)(F)F)cc(C(F)(F)F)c3)nn2)ccc1O	< 4.70	1.8	
CCCCCc1ccc(-c2cn(-c3ccc(O)c(C(=O)N4CCCCC4)c3)nn2)cc1	< 4.70	18.4	
CC(C)CCc1cn(-c2ccc(O)c(C(=O)N3CCCCC3)c2)nn1	< 4.70	0.9	
CCCNC(=O)c1ccc(-n2cc(-c3cc(C(F)(F)F)cc(C(F)(F)F)c3)nn2)cc1O	< 4.70	0	
